Assay results published in ChEMBL document CHEMBL1122792, “Synthesis and biological evaluation of radiolabeled beta-ruthenocenylalanine” (J Med Chem, 1984).

How the values were obtained:
Mus musculus [1] = assay: Distribution of Radioactivity in pancreas of CD-1 Mice by intravenous administration of compound after 1 day expressed as dose/gram; assay type: ADME, organism-based; details: in vivo, 24 h
Outline: (§1)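 Female CD-1 mice, 7 1/2 weeks old (25-29 g), fed and watered ad libitum. Agent given in physiological saline, pH adjusted to 7.4 and filtered, by lateral tail vein injection under ether anesthesia. Tissues collected at 5 min, 1 h, 4 h and 1 day. Injectate samples counted as standard; results as mean % injected dose/g with range.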

Rattus norvegicus [2] = assay: Distribution of Radioactivity in liver of Fisher 344 Rats by intravenous administration of compound after 5 minutes expressed as dose/gram; assay type: ADME, organism-based; details: in vivo
Outline: (§2)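 Female Fischer 344 rats, 10-12 weeks old (170-200 g), fed and watered ad libitum; four rats per time point. Each received ~6.3 μCi in 0.05 mL saline (pH 7.4, filtered), given by lateral tail vein under ether anesthesia. Tissues taken at 5 min, 1 h, 4 h and 1 day. Injectate standards used; values as mean % injected dose/g with range.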

Rattus norvegicus [3] = assay: Distribution of Radioactivity in small intestine of Fisher 344 Rats by intravenous administration of compound after 4 hour expressed as dose/gram; assay type: ADME, organism-based; details: in vivo
Outline: (§3)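 Female Fischer 344 rats, 10-12 weeks old (170-200 g), food and water ad libitum; four rats per time point. About 6.3 μCi given in 0.05 mL saline (pH 7.4, filtered) by lateral tail vein under ether anesthesia. Tissues sampled at 5 min, 1 h, 4 h or 1 day. %ID/g computed from injectate standards; mean and range given.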

Mus musculus [4] = assay: Distribution of Radioactivity in liver of CD-1 Mice […] by intravenous administration of compound after 5 minutes expressed as dose/gram; assay type: ADME, organism-based; details: in vivo; outline: as §1
Rattus norvegicus [5] = assay: Distribution of Radioactivity in blood of Fisher 344 Rats by intravenous administration of compound after 4 hour expressed as dose/gram; assay type: ADME, organism-based; details: in vivo; outline: as §2
Rattus norvegicus [6] = assay: Distribution of Radioactivity in liver of Fisher 344 Rats by intravenous administration of compound after 1 day expressed as dose/gram; assay type: ADME, organism-based; details: in vivo, 24 h; outline: as §2
Rattus norvegicus [7] = assay: Distribution of Radioactivity in kidneys of Fisher 344 Rats by intravenous administration of compound after 1 day expressed as dose/gram; assay type: ADME, organism-based, Kidney; details: in vivo, 24 h; outline: as §2
Mus musculus [8] = assay: Distribution of Radioactivity in blood of CD-1 Mice by intravenous administration of compound after 4 hour expressed as dose/gram; assay type: ADME, organism-based; details: in vivo; outline: as §1
Mus musculus [9] = assay: Distribution of Radioactivity in lungs of CD-1 Mice by intravenous administration of compound after 4 hour expressed as dose/gram; assay type: ADME, organism-based, Lung; details: in vivo; outline: as §1
Mus musculus [10] = assay: Distribution of Radioactivity in kidneys of CD-1 Mice by intravenous administration of compound after 4 hr expressed as dose/gram; assay type: ADME, organism-based, Kidney; details: in vivo; outline: as §1
Rattus norvegicus [11] = assay: Distribution of Radioactivity in thymus of Fisher 344 Rats by intravenous administration of compound after 1 hour expressed as dose/gram; assay type: ADME, organism-based; details: in vivo; outline: as §3
Rattus norvegicus [12] = assay: Distribution of Radioactivity in thymus of Fisher 344 Rats by intravenous administration of compound after 4 hour expressed as dose/gram; assay type: ADME, organism-based; details: in vivo; outline: as §3
Rattus norvegicus [13] = assay: Distribution of Radioactivity in stomach of Fisher 344 Rats by intravenous administration of compound after 4 hour expressed as dose/gram; assay type: ADME, organism-based; details: in vivo; outline: as §3
Rattus norvegicus [14] = assay: Distribution of Radioactivity in lungs of Fisher 344 Rats by intravenous administration of compound after 4 hour expressed as dose/gram; assay type: ADME, organism-based, Lung; details: in vivo; outline: as §2
Rattus norvegicus [15] = assay: Distribution of Radioactivity in small intestine of Fisher 344 Rats by intravenous administration of compound after 1 day expressed as dose/gram; assay type: ADME, organism-based; details: in vivo, 24 h; outline: as §3
Mus musculus [16] = assay: Distribution of Radioactivity in lungs of CD-1 Mice by intravenous administration of compound after 1 hr expressed as dose/gram; assay type: ADME, organism-based, Lung; details: in vivo; outline: as §1
Rattus norvegicus [17] = assay: Distribution of Radioactivity in spleen of Fisher 344 Rats by intravenous administration of compound after 1 hour expressed as dose/gram; assay type: ADME, organism-based; details: in vivo; outline: as §3
Rattus norvegicus [18] = assay: Distribution of Radioactivity in spleen of Fisher 344 Rats by intravenous administration of compound after 1 day expressed as dose/gram; assay type: ADME, organism-based; details: in vivo, 24 h; outline: as §3
Rattus norvegicus [19] = assay: Distribution of Radioactivity in liver of Fisher 344 Rats by intravenous administration of compound after 1 hour expressed as dose/gram; assay type: ADME, organism-based; details: in vivo; outline: as §2
Mus musculus [20] = assay: Distribution of Radioactivity in thymus of CD-1 Mice by intravenous administration of compound after 1 day expressed as dose/gram; assay type: ADME, organism-based; details: in vivo, 24 h
Outline: (§4)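 Female CD-1 mice, 7 1/2 weeks old (25-29 g), fed and watered ad libitum. Radiotracer in physiological saline, pH 7.4, filtered, injected via lateral tail vein under ether anesthesia. Tissues taken at 5 min, 1 h, 4 h or 1 day. Percent injected dose per gram calculated against assayed samples of the injected solution; mean with range reported.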

Mus musculus [21] = assay: Distribution of Radioactivity in thymus of CD-1 Mice by intravenous administration of compound after 4 hr expressed as dose/gram; assay type: ADME, organism-based; details: in vivo; outline: as §4
Mus musculus [22] = assay: Distribution of Radioactivity in adrenals of CD-1 Mice by intravenous administration of compound after 1 hr expressed as dose/gram; assay type: ADME, organism-based, Adrenal gland; details: in vivo; outline: as §1
Rattus norvegicus [23] = assay: Distribution of Radioactivity in kidneys of Fisher 344 Rats by intravenous administration of compound after 4 hour expressed as dose/gram; assay type: ADME, organism-based, Kidney; details: in vivo; outline: as §2
Mus musculus [24] = assay: Distribution of Radioactivity in blood of CD-1 Mice by intravenous administration of compound after 1 hr expressed as dose/gram; assay type: ADME, organism-based; details: in vivo; outline: as §1
Mus musculus [25] = assay: Distribution of Radioactivity in small intestine of CD-1 Mice by intravenous administration of compound after 4 hr expressed as dose/gram; assay type: ADME, organism-based; details: in vivo; outline: as §4
Mus musculus [26] = assay: Distribution of Radioactivity in liver of CD-1 Mice by intravenous administration of compound after 4 hour expressed as dose/gram; assay type: ADME, organism-based; details: in vivo; outline: as §1
Rattus norvegicus [27] = assay: Distribution of Radioactivity in small intestine of Fisher 344 Rats by intravenous administration of compound after 1 hour expressed as dose/gram; assay type: ADME, organism-based; details: in vivo; outline: as §3
Rattus norvegicus [28] = assay: Distribution of Radioactivity in pancreas of Fisher 344 Rats by intravenous administration of compound after 5 minutes expressed as dose/gram; assay type: ADME, organism-based; details: in vivo; outline: as §2
Rattus norvegicus [29] = assay: Distribution of Radioactivity in stomach of Fisher 344 Rats by intravenous administration of compound after 5 minutes expressed as dose/gram; assay type: ADME, organism-based; details: in vivo; outline: as §3
Mus musculus [30] = assay: Distribution of Radioactivity in stomach of CD-1 Mice by intravenous administration of compound after 1 hr expressed as dose/gram; assay type: ADME, organism-based; details: in vivo; outline: as §4
Rattus norvegicus [31] = assay: Distribution of Radioactivity in kidneys of Fisher 344 Rats by intravenous administration of compound after 5 minutes expressed as dose/gram; assay type: ADME, organism-based, Kidney; details: in vivo; outline: as §2
Mus musculus [32] = assay: Distribution of Radioactivity in kidneys of CD-1 Mice by intravenous administration of compound after 1 hr expressed as dose/gram; assay type: ADME, organism-based, Kidney; details: in vivo; outline: as §1
Rattus norvegicus [33] = assay: Distribution of Radioactivity in adrenals of Fisher 344 Rats by intravenous administration of compound after 1 day expressed as dose/gram; assay type: ADME, organism-based, Adrenal gland; details: in vivo, 24 h; outline: as §2
Mus musculus [34] = assay: Distribution of Radioactivity in thymus of CD-1 Mice by intravenous administration of compound after 1 hr expressed as dose/gram; assay type: ADME, organism-based; details: in vivo; outline: as §4
Rattus norvegicus [35] = assay: Distribution of Radioactivity in pancreas of Fisher 344 Rats by intravenous administration of compound after 1 day expressed as dose/gram; assay type: ADME, organism-based; details: in vivo, 24 h; outline: as §2
Mus musculus [36] = assay: Distribution of Radioactivity in spleen of CD-1 Mice by intravenous administration of compound after 1 day expressed as dose/gram; assay type: ADME, organism-based; details: in vivo, 24 h; outline: as §4
Mus musculus [37] = assay: Distribution of Radioactivity in stomach of CD-1 Mice by intravenous administration of compound after 5 minutes expressed as dose/gram; assay type: ADME, organism-based; details: in vivo; outline: as §4
Rattus norvegicus [38] = assay: Distribution of Radioactivity in lungs of Fisher 344 Rats by intravenous administration of compound after 5 minutes expressed as dose/gram; assay type: ADME, organism-based, Lung; details: in vivo; outline: as §2
Mus musculus [39] = assay: Distribution of Radioactivity in adrenals of CD-1 Mice by intravenous administration of compound after 5 minutes expressed as dose/gram; assay type: ADME, organism-based, Adrenal gland; details: in vivo; outline: as §1
Mus musculus [40] = assay: Distribution of Radioactivity in kidneys of CD-1 Mice by intravenous administration of compound after 1 day expressed as dose/gram; assay type: ADME, organism-based, Kidney; details: in vivo, 24 h; outline: as §1

Injected (Mus musculus [1]): 0.067% | Injected (Rattus norvegicus [2]): 2.844% | Injected (Rattus norvegicus [3]): 0.218% | Injected (Mus musculus [4]): 7.75% | Injected (Rattus norvegicus [5]): 0.134% | Injected (Rattus norvegicus [6]): 0.15% | Injected (Rattus norvegicus [7]): 1.128% | Injected (Mus musculus [8]): 0.22% | Injected (Mus musculus [9]): 0.47% | Injected (Mus musculus [10]): 1.321% | Injected (Rattus norvegicus [11]): 0.13% | Injected (Rattus norvegicus [12]): 0.035% | Injected (Rattus norvegicus [13]): 0.028% | Injected (Rattus norvegicus [14]): 0.124% | Injected (Rattus norvegicus [15]): 0.044% | Injected (Mus musculus [16]): 1.015% | Injected (Rattus norvegicus [17]): 0.14% | Injected (Rattus norvegicus [18]): 0.065% | Injected (Rattus norvegicus [19]): 1.27% | Injected (Mus musculus [20]): 0.138% | Injected (Mus musculus [21]): 0.195% | Injected (Mus musculus [22]): 1.054% | Injected (Rattus norvegicus [23]): 1.148% | Injected (Mus musculus [24]): 1.039% | Injected (Mus musculus [25]): 0.367% | Injected (Mus musculus [26]): 1.01% | Injected (Rattus norvegicus [27]): 1.421% | Injected (Rattus norvegicus [28]): 0.361% | Injected (Rattus norvegicus [29]): 0.243% | Injected (Mus musculus [30]): 0.326% | Injected (Rattus norvegicus [31]): 5.44% | Injected (Mus musculus [32]): 4.59% | Injected (Rattus norvegicus [33]): 0.044% | Injected (Mus musculus [34]): 0.35% | Injected (Rattus norvegicus [35]): 0.035% | Injected (Mus musculus [36]): 0.189% | Injected (Mus musculus [37]): 0.987% | Injected (Rattus norvegicus [38]): 1.123% | Injected (Mus musculus [39]): 6.85% | Injected (Mus musculus [40]): 0.871%
Substance: beta-[103,106Ru]Ruthenocenylalanine
